Assay results published in ChEMBL document CHEMBL2346548, “Design, synthesis, and structure-activity relationship studies of tryptanthrins as antitubercular agents” (J Nat Prod, 2013).

Experiments:
[1] = Tmax in C57BL/6 mouse at 40 mg/kg, po formulated in 20% DMSODMSO, 20% PEG400, 60% (30% HP-beta-CD in water); assay type: ADME, organism-based; set-up: dose 40 mg/kg, route oral; conditions: in vivo
Summary of the method: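 Female C57BL/6 mice, single 40 mg/kg oral gavage; three mice per time point; plasma at 30 min to 24 h, LC-MS; noncompartmental parameters reported as means.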

[2] = Clearance in Sprague-Dawley rat at 5 mg/kg, iv; assay type: ADME, organism-based; set-up: dose 5 mg/kg, route intravenous; conditions: in vivo
Summary of the method: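 Male Sprague-Dawley rats (n = 3), single 5 mg/kg iv dose as solution in PEG300/DMSO 50:50; plasma sampled 0.083–24 h, LC-MS bioanalysis; noncompartmental analysis, means.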

[3] = Tmax in Sprague-Dawley rat at 20 mg/kg, po; assay type: ADME, organism-based; set-up: dose 20 mg/kg, route oral; conditions: in vivo
[4] = Cmax in Sprague-Dawley rat at 20 mg/kg, po; assay type: ADME, organism-based; set-up: dose 20 mg/kg, route oral; conditions: in vivo
CYP3A4 = CYP3A4 (Homo sapiens, UniProt P08684); assay: Inhibition of human recombinant CYP3A4 at 10 uM incubated for 30 mins at 37 degC using 7-benzyloxy-4-(trifluoromethyl)coumarin substrate; assay type: ADME; conditions: recombinant CYP3A4, probe 7-benzyloxy-4-(trifluoromethyl)coumarin
Sequence of CYP3A4 (P08684 whole entry): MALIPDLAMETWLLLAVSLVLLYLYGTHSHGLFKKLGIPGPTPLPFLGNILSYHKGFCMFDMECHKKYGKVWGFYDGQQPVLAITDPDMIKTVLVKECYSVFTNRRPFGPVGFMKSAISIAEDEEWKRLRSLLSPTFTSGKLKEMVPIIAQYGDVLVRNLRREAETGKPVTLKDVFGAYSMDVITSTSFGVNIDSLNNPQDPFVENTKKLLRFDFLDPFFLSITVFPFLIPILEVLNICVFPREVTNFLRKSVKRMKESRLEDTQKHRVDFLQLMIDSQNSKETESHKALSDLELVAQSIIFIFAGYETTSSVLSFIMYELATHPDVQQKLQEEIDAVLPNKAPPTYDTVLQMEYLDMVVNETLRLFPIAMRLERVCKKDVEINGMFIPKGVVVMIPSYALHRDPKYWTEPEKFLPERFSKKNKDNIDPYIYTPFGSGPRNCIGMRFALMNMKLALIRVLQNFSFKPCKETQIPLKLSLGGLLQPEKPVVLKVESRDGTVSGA

[5] = Permeability across apical to basolateral side in human Caco2 cells incubated for 1 hr at 37 degC by HPLC-MS/MS method; assay type: ADME, cell-based; conditions: Caco-2
Summary of the method: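 TC7 (Caco-2 subclone) monolayer; 10 μM compound in 1% DMSO in HBSS-MES pH 6.5 on apical donor side, basolateral receiver pH 7.4; shaken 1 h at 37 °C; receiver sampled, HPLC-MS/MS; duplicate means.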

[6] = Protein binding in human plasma at 10 uM incubated for 8 hrs at 37 degC by equilibrium dialysis method; assay type: ADME, cell-free; conditions: read-out: PPB (converted)
Summary of the method: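 Equilibrium dialysis: 10 μM compound in 1% DMSO in human plasma vs 0.05 M phosphate buffer pH 7.5 across 12–14 K cutoff membrane, at least 8 h at 37 °C; HPLC-photodiode detection at 230 nm; duplicate means.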

[7] = Distribution coefficient, log D of the compound between n-octanol and PBS buffer at pH 7.4 incubated for 1 hr by shake flask method; assay type: physicochemical
Summary of the method: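 Partition between n-octanol and PBS pH 7.4 after 1 h shaking at room temperature; phases analysed by HPLC with photodiode detection; logD = log10 of organic/aqueous amount.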

[8] = test system: Mycobacterium tuberculosis; assay: Antitubercular activity against Mycobacterium tuberculosis Erdman ATCC 35801 infected in C57BL/6 mouse assessed as viable bacterial load in spleen at 200 mg/kg/day through gavage 5 days per week for 4 weeks starting on 10th day post-infection (reference value: 4.79 +/- 0.21 log10CFU/spleen); assay type: functional
[9] = test system: Mycobacterium tuberculosis; assay: Antitubercular activity against Mycobacterium tuberculosis Erdman ATCC 35801 infected in C57BL/6 mouse assessed as viable bacterial load in lung at 200 mg/kg twice daily through gavage 5 days per week for 4 weeks starting on 10th day post-infection (reference value: 6.49 +/- 0.10 log10CFU/lung); assay type: functional
Salmonella typhimurium = assay: Mutagenicity in Salmonella typhimurium TA98 assessed as mean revertant colonies at 0.25 to 240 ug/well in presence of rat liver S9 fraction; assay type: toxicity, organism-based; conditions: salmonella enterica subsp. enterica serovar typhimurium
Summary of the method: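 MicroAmes: strains preincubated with or without Aroclor-induced rat liver S9, duplicate wells, six concentrations 0.25–250 μg equivalents/well; DMSO vehicle, 4-nitroquinoline-N-oxide (−S9) and 2-aminoanthracene (+S9) positive controls; revertant colonies counted; cytotoxicity noted as reduced revertants or background lawn; precipitation recorded.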

## O=C1C2=Nc3ccccc3CN2c2ccc(Cl)cc21
[1]
  Tmax: 1.5 h
[2]
  clearance: 92.8 mL/min/kg
[3]
  Tmax: 2 h
[4]
  Cmax: 50 ng/mL
CYP3A4
  inhibition at 0.5 h, 10 µM: 1%
[5]
  Papp A→B at 1 h: 60.8 ×10⁻⁶ cm/s
[6]
  fraction unbound at 8 h, 10 µM: 0.013
[7]
  logD at 1 h: 3.37
[8]
  log10cfu: 4.85
[9]
  log10cfu: 6.64
Salmonella typhimurium
  Activity: Non-toxic
